Measurements from ChEMBL document CHEMBL4689842, “EUbOPEN Chemogenomics Library wave 1” (2021).

Test system: HEK-293T
Experiment: Multiplex assay against HEK293T;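 for Population Tubulin-Different-Phenotype (%): share of the cells with healthy nuclei that show this phenotype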
Format: toxicity, cell-based
Conditions: human
Method in brief: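 Per cents of healthy-nucleus cells form the tubulin, mitochondrial-mass and membrane-permeability phenotype values. Live cells were stained at seeding with Hoechst33342, BioTracker Green Microtubule Cytoskeleton Dye, MitoTracker Red and Annexin V Alexa Fluor 680. After compound addition they were imaged on a CQ1 microscope at 37°C and 5% CO2, and CellPathfinder machine-learning gating split them into Hoechst high-intensity objects or normal cells, normal cells into healthy, pyknosed or fragmented nuclei, and pyknosed cells into mitotic or apoptotic.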

[1] = 12 h, 1 µM, compound concentration 1 uM, replicate 1
[2] = 12 h, 1 µM, compound concentration 1 uM, replicate 2
[3] = 12 h, 10 µM, compound concentration 10 uM, replicate 1
[4] = 12 h, 10 µM, compound concentration 10 uM, replicate 2
[5] = 24 h, 1 µM, compound concentration 1 uM, replicate 1
[6] = 24 h, 1 µM, compound concentration 1 uM, replicate 2
[7] = 24 h, 10 µM, compound concentration 10 uM, replicate 1
[8] = 24 h, 10 µM, compound concentration 10 uM, replicate 2
[9] = 48 h, 1 µM, compound concentration 1 uM, replicate 1
[10] = 48 h, 1 µM, compound concentration 1 uM, replicate 2
[11] = 48 h, 10 µM, compound concentration 10 uM, replicate 1
[12] = 48 h, 10 µM, compound concentration 10 uM, replicate 2

CN1C(=O)[C@@H](NC(=O)c2cc3ccccc3[nH]2)N=C(c2ccccc2)c2ccccc21 [DEVAZEPIDE]
Population Apoptotic (%) [1]: 49%
Population Fragmented Nuclei (%) [1]: 9%
Population Healthy Nuclei (%) [1]: 38%
Population Hoechst High Intensity Objects (%) [1]: 11%
Population Membrane Permeable-Phenotype (%) [1]: 8%
Population Mitochondria Different-Phenotype (%) [1]: 73%
Population Mitotic Cells (%) [1]: 50%
Population Normal (%) [1]: 88%
Population Pyknosed Nuclei (%) [1]: 52%
Population Tubulin-Different-Phenotype (%) [1]: 50%
Total Cell Count [1]: 314
Population Apoptotic (%) [2]: 12%
Population Fragmented Nuclei (%) [2]: 6%
Population Healthy Nuclei (%) [2]: 36%
Population Hoechst High Intensity Objects (%) [2]: 3%
Population Membrane Permeable-Phenotype (%) [2]: 9%
Population Mitochondria Different-Phenotype (%) [2]: 34%
Population Mitotic Cells (%) [2]: 87%
Population Normal (%) [2]: 96%
Population Pyknosed Nuclei (%) [2]: 56%
Population Tubulin-Different-Phenotype (%) [2]: 28%
Total Cell Count [2]: 205
Population Apoptotic (%) [3]: 58%
Population Fragmented Nuclei (%) [3]: 11%
Population Healthy Nuclei (%) [3]: 24%
Population Hoechst High Intensity Objects (%) [3]: 15%
Population Membrane Permeable-Phenotype (%) [3]: 5%
Population Mitochondria Different-Phenotype (%) [3]: 88%
Population Mitotic Cells (%) [3]: 41%
Population Normal (%) [3]: 84%
Population Pyknosed Nuclei (%) [3]: 63%
Population Tubulin-Different-Phenotype (%) [3]: 76%
Total Cell Count [3]: 287
Population Apoptotic (%) [4]: 25%
Population Fragmented Nuclei (%) [4]: 4%
Population Healthy Nuclei (%) [4]: 34%
Population Hoechst High Intensity Objects (%) [4]: 3%
Population Membrane Permeable-Phenotype (%) [4]: 15%
Population Mitochondria Different-Phenotype (%) [4]: 48%
Population Mitotic Cells (%) [4]: 74%
Population Normal (%) [4]: 96%
Population Pyknosed Nuclei (%) [4]: 60%
Population Tubulin-Different-Phenotype (%) [4]: 66%
Total Cell Count [4]: 228
Population Apoptotic (%) [5]: 48%
Population Fragmented Nuclei (%) [5]: 11%
Population Healthy Nuclei (%) [5]: 36%
Population Hoechst High Intensity Objects (%) [5]: 13%
Population Membrane Permeable-Phenotype (%) [5]: 3%
Population Mitochondria Different-Phenotype (%) [5]: 67%
Population Mitotic Cells (%) [5]: 51%
Population Normal (%) [5]: 86%
Population Pyknosed Nuclei (%) [5]: 51%
Population Tubulin-Different-Phenotype (%) [5]: 52%
Total Cell Count [5]: 327
Population Apoptotic (%) [6]: 14%
Population Fragmented Nuclei (%) [6]: 4%
Population Healthy Nuclei (%) [6]: 57%
Population Hoechst High Intensity Objects (%) [6]: 2%
Population Membrane Permeable-Phenotype (%) [6]: 15%
Population Mitochondria Different-Phenotype (%) [6]: 20%
Population Mitotic Cells (%) [6]: 85%
Population Normal (%) [6]: 97%
Population Pyknosed Nuclei (%) [6]: 37%
Population Tubulin-Different-Phenotype (%) [6]: 34%
Total Cell Count [6]: 231
Population Apoptotic (%) [7]: 56%
Population Fragmented Nuclei (%) [7]: 16%
Population Healthy Nuclei (%) [7]: 15%
Population Hoechst High Intensity Objects (%) [7]: 17%
Population Membrane Permeable-Phenotype (%) [7]: 5%
Population Mitochondria Different-Phenotype (%) [7]: 91%
Population Mitotic Cells (%) [7]: 43%
Population Normal (%) [7]: 82%
Population Pyknosed Nuclei (%) [7]: 67%
Population Tubulin-Different-Phenotype (%) [7]: 91%
Total Cell Count [7]: 284
Population Apoptotic (%) [8]: 41%
Population Fragmented Nuclei (%) [8]: 7%
Population Healthy Nuclei (%) [8]: 46%
Population Hoechst High Intensity Objects (%) [8]: 4%
Population Membrane Permeable-Phenotype (%) [8]: 15%
Population Mitochondria Different-Phenotype (%) [8]: 47%
Population Mitotic Cells (%) [8]: 58%
Population Normal (%) [8]: 95%
Population Pyknosed Nuclei (%) [8]: 46%
Population Tubulin-Different-Phenotype (%) [8]: 74%
Total Cell Count [8]: 245
Population Apoptotic (%) [9]: 50%
Population Fragmented Nuclei (%) [9]: 15%
Population Healthy Nuclei (%) [9]: 28%
Population Hoechst High Intensity Objects (%) [9]: 16%
Population Membrane Permeable-Phenotype (%) [9]: 6%
Population Mitochondria Different-Phenotype (%) [9]: 48%
Population Mitotic Cells (%) [9]: 50%
Population Normal (%) [9]: 83%
Population Pyknosed Nuclei (%) [9]: 55%
Population Tubulin-Different-Phenotype (%) [9]: 41%
Total Cell Count [9]: 356
Population Apoptotic (%) [10]: 9%
Population Fragmented Nuclei (%) [10]: 5%
Population Healthy Nuclei (%) [10]: 74%
Population Hoechst High Intensity Objects (%) [10]: 4%
Population Membrane Permeable-Phenotype (%) [10]: 7%
Population Mitochondria Different-Phenotype (%) [10]: 11%
Population Mitotic Cells (%) [10]: 90%
Population Normal (%) [10]: 95%
Population Pyknosed Nuclei (%) [10]: 20%
Population Tubulin-Different-Phenotype (%) [10]: 34%
Total Cell Count [10]: 361
Population Apoptotic (%) [11]: 66%
Population Fragmented Nuclei (%) [11]: 24%
Population Healthy Nuclei (%) [11]: 6%
Population Hoechst High Intensity Objects (%) [11]: 22%
Population Membrane Permeable-Phenotype (%) [11]: 7%
Population Mitochondria Different-Phenotype (%) [11]: 100%
Population Mitotic Cells (%) [11]: 33%
Population Normal (%) [11]: 77%
Population Pyknosed Nuclei (%) [11]: 69%
Population Tubulin-Different-Phenotype (%) [11]: 84%
Total Cell Count [11]: 276
Population Apoptotic (%) [12]: 63%
Population Fragmented Nuclei (%) [12]: 12%
Population Healthy Nuclei (%) [12]: 44%
Population Hoechst High Intensity Objects (%) [12]: 5%
Population Membrane Permeable-Phenotype (%) [12]: 22%
Population Mitochondria Different-Phenotype (%) [12]: 41%
Population Mitotic Cells (%) [12]: 36%
Population Normal (%) [12]: 94%
Population Pyknosed Nuclei (%) [12]: 43%
Population Tubulin-Different-Phenotype (%) [12]: 64%
Total Cell Count [12]: 237
